Pf Dd2 inh: P. falciparum Dd2 growth inhibitors, primary screen, SYBR Green fluorescence, single dose replicates. 72 h; active compounds read low. activity change, % at 10 µM. 94,000 tested, 2.3% active. AID 1159554, 2015; in the data active means activity change below about -80%; inconclusive means no clear call, values can overlap the other calls
IDH1 R132H inh: inhibitors of IDH1 R132H reductase, primary screen, biochemical, plate reader, single point | 70,000 tested, 0.18% active | Isocitrate dehydrogenase [NADP] cytoplasmic (Homo sapiens), O75874 | diaphorase/resazurin fluorescence, 60 min | inhibition, % at 10 µM | AID 624101, 2012; in the data active means inhibition above about 34%; inconclusive means no clear call, values can overlap the other calls; inactive means below about 11%;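 further: 0% = DMSO and 100% = no enzyme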
Target sequence (O75874 whole entry R132H): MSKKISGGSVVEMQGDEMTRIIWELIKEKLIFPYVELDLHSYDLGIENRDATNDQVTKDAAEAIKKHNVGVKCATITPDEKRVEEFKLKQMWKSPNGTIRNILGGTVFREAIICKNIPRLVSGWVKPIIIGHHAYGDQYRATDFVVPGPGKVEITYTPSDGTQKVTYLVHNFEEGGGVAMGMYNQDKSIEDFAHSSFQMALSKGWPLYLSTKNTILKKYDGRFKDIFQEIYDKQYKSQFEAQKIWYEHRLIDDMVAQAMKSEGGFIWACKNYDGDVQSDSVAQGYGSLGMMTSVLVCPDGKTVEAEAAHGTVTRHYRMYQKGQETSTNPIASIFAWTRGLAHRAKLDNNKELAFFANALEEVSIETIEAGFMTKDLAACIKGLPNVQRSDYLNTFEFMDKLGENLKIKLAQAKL
GASC1 inh: inhibitors of GASC-1 (KDM4C) histone demethylase, primary screen, biochemical, single concentration HTS | AID 720574, 2013 | GST-KDM4C 2-372, H3K9me3 peptide, LANCE TR-FRET | Lysine-specific demethylase 4C (Homo sapiens), Q9H3R0 | inhibition, % at 12.5 µM | 96,000 tested, 0.15% active;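 active means mean replicate inhibition above about 25%, with at least 55% of replicates also reaching it, limit read from the data, passing the limit was not always enough; inconclusive means only one of those two conditions met; inactive means neither condition met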
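Material: N-terminal GST-fused human GASC-1 (KDM4C) fragment, residues 2-372. Input: 10 nM enzyme. Incubation: enzyme reaction 30 min, then detection 60 min, both room temperature. Doses: one test concentration per compound. Read-out basis: inhibition from TR-FRET ratio decrease. Detection: LANCE TR-FRET, excitation 340 nm, emissions 618 and 671 nm.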
T cruzi growth-1: T. cruzi intracellular proliferation inhibitors, primary screen, cell-based, beta-gal Tulahuen parasites, NIH3T3 host, luminescence | T. cruzi beta-gal in NIH3T3, GalScreen luminescence, 90 h | inhibition, % at 8.34 µM | 77,000 tested, 5.9% active;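 active means mean inhibition above about 93%, with at least 55% of replicates each passing it, limit read from the data, passing the limit was not always enough; inconclusive means only one of those two conditions holds; inactive means neither condition holds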
T cruzi growth-2: T. cruzi intracellular proliferation inhibitors, confirmation, cell-based, NIH3T3 host, beta-gal parasite, luminescence, cherry-pick; shares compounds with T cruzi growth-1; T. cruzi beta-gal in NIH3T3, GalScreen luminescence, 90 h; inhibition, % at 8.35 µM; 5,600 tested, 72% active;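 active means mean replicate inhibition above about 95% and at least 55% of replicates individually reaching it, limit read from the data; inconclusive means only one of the two criteria is met; inactive means neither criterion is met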
T cruzi growth-3: inhibitors of intracellular T. cruzi replication, confirmation, NIH3T3 host cells, beta-gal parasites, cherry-pick, set 2; inhibition, % at 2.09 µM; 5,600 tested, 21% active; shares compounds with T cruzi growth-1; AID 651740, 2012; T. cruzi beta-gal in NIH3T3, GalScreen luminescence, 90 h;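 active means mean inhibition above about 95%, with at least 55% of replicates also reaching it, limit read from the data; inconclusive means meets just one of the two conditions; inactive means meets neither condition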;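 further: plate controls were neutral control median for no effect and positive control median for full effect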
3T3 cytotox: cytotoxicity in mouse NIH/3T3 fibroblasts, confirmation, cytotoxicity control for T. cruzi proliferation inhibitor project, cell-based, cherry-pick, single point; NIH/3T3 viability, CellTiter-Glo ATP luminescence, 90 h; shares compounds with T cruzi growth-1; cytotoxicity (signal decrease), % at 8.35 µM; 5,600 tested, 14% active;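 active means mean signal decrease across replicates above about 35% based on untreated-well scatter, with enough replicates individually passing, limit read from the data; inconclusive means no rule stated though some were filed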;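 further: 0% = median of neutral control wells and 100% = median of positive control wells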
NIH3T3 tox 2: NIH/3T3 fibroblast cytotoxicity, confirmation, cytotoxicity control, cell-based, cherry-pick, single point, set 2; shares compounds with T cruzi growth-1; NIH/3T3 viability, CellTiter-Glo ATP luminescence, 90 h; inhibition, % at 24.9 µM; 5,600 tested, 56% active; AID 651744, 2012;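 active means mean loss of cell viability signal at or above a set limit, and enough replicates individually reaching it; inconclusive means meets only the mean limit or only the replicate share; inactive means meets neither condition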;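 further: 0% = median of neutral control wells and 100% = median of positive control wells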
The depositor's hits bear a star; ? = inconclusive; / = not tested or not shown. In the library only some 5.9% were active in any assay of this set; here they are far more common.

SMILES	Pf Dd2 inh	IDH1 R132H inh	GASC1 inh	T cruzi growth-1	T cruzi growth-2	T cruzi growth-3	3T3 cytotox	NIH3T3 tox 2
CCOC(=O)c1c(NC(=O)C(C)N2C(=O)c3ccccc3C2=O)sc2c1CCC(C)C2 (stereo not drawn)	/	0.0	/	/	/	/	/	/
Cn1cnc(S(=O)(=O)N[C@H]2C=C[C@@H](CC(=O)Nc3ccc(-c4ccccc4)cc3)O[C@@H]2CO)c1	12.2	-0.1	-1.9	-16.4	/	/	/	/
CCCC#Cc1ccc([C@H]2[C@@H](C#N)N(C(=O)C3CCCCC3)[C@H]2CO)cc1	-59.3	/	-1.2	90.8	/	/	/	/
Cc1ccccc1S(=O)(=O)N1CC[C@@H]2[C@H](CO)Nc3ccc(-c4ccc(C#N)cc4)cc3[C@@H]21	-20.0	/	-4.8	?	97.6*	104.4*	?	67.4*
C[C@@H]1CCCCO[C@@H](CN(C)C(=O)NC2CCCCC2)[C@H](C)CN([C@@H](C)CO)C(=O)c2cc(NC(=O)Nc3ccccc3)ccc2O1	-18.4	0.0	0.3	5.2	/	/	/	/
C[C@@H]1CCCCO[C@@H](CN(C)C(=O)Cc2ccccc2)[C@H](C)CN([C@H](C)CO)C(=O)c2cc(NC(=O)NC3CCCCC3)ccc2O1	-17.0	0.4	1.0	99.6*	107.6*	25.9	9.8	25.8*
COc1ccccc1S(=O)(=O)N(C)C[C@@H]1Oc2ncc(-c3ccc(C)cc3)cc2C(=O)N([C@@H](C)CO)C[C@H]1C	-11.3	-0.7	-2.2	101.5*	102.1*	65.4	28.3	55.3*
C[C@@H]1CN([C@H](C)CO)C(=O)c2cc(N(C)C)ccc2O[C@@H](C)CCCCO[C@@H]1CN(C)Cc1ccc2c(c1)OCO2	-18.1	/	-0.7	101.7*	22.8	18.0	2.2	11.0
C[C@H]1CN([C@@H](C)CO)C(=O)c2cccc(NS(C)(=O)=O)c2O[C@@H]1CN(C)S(=O)(=O)c1cccs1	-10.6	-0.2	0.2	?	-23.5	8.8	15.0	48.1*
O=C(c1ccccn1)N1CC[C@H]2[C@H](CO)Nc3ccc(-c4cccc(F)c4)cc3[C@H]21	-11.2	/	-0.3	27.4	/	/	/	/
COc1ccc(NC(=O)Nc2ccc3c(c2)C(=O)N([C@H](C)CO)C[C@@H](C)[C@H](CN(C)S(=O)(=O)c2ccc(OC)cc2)OCCCC[C@@H](C)O3)cc1	-73.1	1.3	0.8	105.0*	108.8*	49.0	-27.0	-16.9
COc1ccc(NC(=O)N2CCCCN3[C@H](CO)[C@@H](c4ccc(C#CCC(C)C)cc4)[C@H]3C2)cc1	-68.4	/	-1.4	121.9*	88.3	101.3*	117.1*	105.7*
C[C@@H]1CCCCO[C@H](CN(C)S(=O)(=O)c2ccccc2)[C@@H](C)CN([C@@H](C)CO)C(=O)c2cc(NS(=O)(=O)c3cccs3)ccc2O1	/	/	0.3	41.5	/	/	/	/
O=C(NC1CCCC1)N1CCCCN2[C@H](C1)[C@H](c1ccc(-c3ccncc3)cc1)[C@@H]2CO	-6.1	/	-1.3	-5.4	/	/	/	/
C[C@@H]1CN([C@@H](C)CO)C(=O)c2cc(C#CC3CCCC3)cnc2O[C@@H]1CN(C)S(C)(=O)=O	1.7	/	1.5	/	/	/	/	/
C[C@H](CO)N1C[C@H](C)[C@H](CN(C)C(=O)Nc2ccc(C(F)(F)F)cc2)OCCCC[C@H](C)Oc2ccc(N(C)C)cc2C1=O	-65.0	/	-1.7	100.9*	105.8*	78.3	-3.8	39.5*
O=C(c1ccc(F)cc1)N1CC[C@@H]2[C@H](CO)Nc3ccc(-c4ccccc4F)cc3[C@@H]21	-3.4	/	-2.1	?	97.5*	94.5	6.0	84.9*
